Test results: publication PMC12246158 (Scientific Reports, 2025)

Tests used:
L. tropica promastigotes = test: Parasite counting method; assay type: cell-based; conditions: microscopic counting, 24, 48 and 72 h at 24 °C
Method in brief: (§1)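 Promastigotes (L. major MRHO/IR/75/ER; L. tropica MRHO/IR/02/Mash10), grown in RPMI 1640 with 20% heat-inactivated FBS and pen-strep, were seeded at 1 × 10^6/mL in log phase. They were exposed to 3.12–1000 µM test compound (DMSO stock diluted in PBS) for 24, 48 and 72 h at 24 °C. Fixed parasites were counted daily in a Neubauer chamber at 400x. Triplicate; AmB 0.93 µM reference; repeated-measures ANOVA.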

L. major promastigotes = test: Parasite counting method; assay type: cell-based; conditions: microscopic counting, 24, 48 and 72 h at 24 °C
Method in brief: as §1

[1] = tested on: L. major intracellular amastigotes; test: Anti-intracellular amastigote activity in J774A.1 macrophages; assay type: cell-based, L. major (MRHO/IR/75/ER); conditions: Leishmania species not given
Method in brief: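 SI = CC50/IC50. For amastigotes, J774A.1 cells (10^5/well) were seeded on coverslips for 24 h at 37 °C, 5% CO2, then infected with stationary-phase metacyclic promastigotes (10:1) for 24 h. Test compound 1.32–1000 µM was added for 72 h, then cells were methanol-fixed and Giemsa-stained; amastigotes per 100 macrophages were counted. […] Triplicates.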

Question: CNC(=S)NN=Cc1ccc(OC)c(OC)c1 [Compound 5a, 2-(3,4-Dimethoxybenzylidene)-N-methylhydrazine-1-carbothioamide] was tested. Which “effect on promastigote count (in words)” value (L. tropica promastigotes) did it give?
Answer: Its value is “significant reduction in promastigote count”.

Question: And the “effect on promastigote count (in words)” value (L. major promastigotes)?
Answer: The value was “significant reduction in promastigote count”.

Question: Which “effect on promastigote count (in words)” value (L. tropica promastigotes) does the source give for CNC(=S)NN=Cc1ccc(O)c(OC)c1 [Compound 5b, 2-(4-Hydroxy-3-methoxybenzylidene)-N-methylhydrazine-1-carbothioamide] here?
Answer: Its value is “significant reduction in promastigote count”.

Question: And the “effect on promastigote count (in words)” value (L. major promastigotes)?
Answer: Its value is “significant reduction in promastigote count”.

Question: How did the “effect on promastigote count (in words)” value (L. tropica promastigotes) turn out when CNC(=S)NN=Cc1ccc(C)cc1 [Compound 5c, N-Methyl-2-(4-methylbenzylidene)hydrazine-1-carbothioamide] was run?
Answer: Its value is “mild”.

Question: What about the “effect on promastigote count (in words)” value (L. major promastigotes) of the same molecule?
Answer: Its value is “mild”.

Question: For CNC(=S)NN=Cc1ccc(Br)cc1 [Compound 5e, 2-(4-Bromobenzylidene)-N-methylhydrazine-1-carbothioamide], which “effect on promastigote count (in words)” value (L. tropica promastigotes) is on record?
Answer: Its value is “significant reduction in promastigote count”.

Question: What about the “effect on promastigote count (in words)” value (L. major promastigotes) of the same molecule?
Answer: The value was “significant reduction in promastigote count”.

Question: CNC(=S)NN=Cc1ccc([N+](=O)[O-])cc1 [Compound 5f, 2-(4-Nitrobenzylidene)-N-methylhydrazine-1-carbothioamide] was tested. Which “effect on promastigote count (in words)” value (L. tropica promastigotes) did it give?
Answer: Its value is “significant reduction in promastigote count”.

Question: And the “effect on promastigote count (in words)” value (L. major promastigotes)?
Answer: Its value is “significant reduction in promastigote count”.

Question: For CNC(=S)NN=Cc1ccc(OC)cc1 [Compound 5g, N-Methyl-2-(4-methoxybenzylidene)hydrazine-1-carbothioamide], which “effect on promastigote count (in words)” value (L. tropica promastigotes) is on record?
Answer: The value was “significant reduction in promastigote count”.

Question: What about the “effect on promastigote count (in words)” value (L. major promastigotes) of the same molecule?
Answer: The value was “significant reduction in promastigote count”.

Question: With O=[N+]([O-])NC(=S)NN=Cc1ccc(Br)cc1 [Compound 5j, 2-(4-Bromobenzylidene)-N-nitrohydrazine-1-carbothioamide] as the molecule, how does the “effect on promastigote count (in words)” value (L. tropica promastigotes) read?
Answer: Its value is “mild effect”.

Question: What about the “effect on promastigote count (in words)” value (L. major promastigotes) of the same molecule?
Answer: The value was “mild effect”.

Question: S=C(NN=Cc1ccc(Br)cc1)Nc1cccnc1 [Compound 5n, 2-(4-Bromobenzylidene)-N-(pyridin-3-yl)hydrazine-1-carbothioamide] was tested. Which “effect on promastigote count (in words)” value (L. tropica promastigotes) did it give?
Answer: Its value is “limited activity”.

Question: What about the “reduction of the number of amastigotes toward the untreated negative control” value [1] of the same molecule?
Answer: The value was 20–25%.

Question: And the “effect on promastigote count (in words)” value (L. major promastigotes)?
Answer: The value was “limited activity”.

Question: With COc1ccc(C=NNC(=S)Nc2cccnc2)cc1OC [Compound 5o, 2-(3,4-Dimethoxybenzylidene)-N-(pyridin-3-yl)hydrazine-1-carbothioamide] as the molecule, how does the “effect on promastigote count (in words)” value (L. tropica promastigotes) read?
Answer: Its value is “limited activity”.

Question: What about the “reduction of the number of amastigotes toward the untreated negative control” value [1] of the same molecule?
Answer: The value was 20–25%.

Question: What about the “effect on promastigote count (in words)” value (L. major promastigotes) of the same molecule?
Answer: Its value is “limited activity”.
